Screening results deposited in PubChem by several laboratories.
This is a sample that favours compounds with a hit; in the whole collection about 1.7% have one here.
STEP block: STEP phosphatase inhibitors, primary screen, biochemical, fluorescence intensity, uHTS; recombinant STEP, OMFP fluorogenic substrate; inhibition, % at 20 µM; Tyrosine-protein phosphatase non-receptor type 5 (Homo sapiens), P54829; hit rate 0.25% among 360,000;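 active means inhibition at 20 µM, scaled per plate between control wells, above about 37%, limit read from the data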
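Measure: Control-normalized % inhibition with plate pattern correction | Test system: STEP phosphatase, cell-free reaction | Medium: pH 6.0 Bis-Tris with DTT and Tween 20 | Technique: Fluorescence, 480/540 nm | Times: Reaction 20 min, ambient temperature | Doses: Single compound dose of 20 µM, 1% DMSO final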
DSG3 Ab inh: inhibitors of pemphigus antibody binding to DSG3, primary screen, biochemical, bead-based, flow cytometry, scFv-GFP. DSG3-coupled beads, scFv-anti-DSG3-GFP binding; active compounds read low. binding (percent of control), % at 10 µM. hit rate 0.48% among 310,000. AID 588358, 2011;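 active means binding more than 3 SD below its plate's average and above zero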;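 further: hits lower antibody fragment binding to DSG3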
LMPTP inh: LMPTP phosphatase inhibitors, primary screen, biochemical, fluorescence intensity, uHTS; recombinant LMPTP-A, OMFP fluorogenic substrate; hit rate 0.22% among 360,000; Low molecular weight phosphotyrosine protein phosphatase (Homo sapiens), P24666; inhibition, % at 20 µM; AID 651560, 2012;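 active means compounds that cut the enzyme signal by at least half of the control window in the single-dose screen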
Target sequence (P24666 whole entry, looked up): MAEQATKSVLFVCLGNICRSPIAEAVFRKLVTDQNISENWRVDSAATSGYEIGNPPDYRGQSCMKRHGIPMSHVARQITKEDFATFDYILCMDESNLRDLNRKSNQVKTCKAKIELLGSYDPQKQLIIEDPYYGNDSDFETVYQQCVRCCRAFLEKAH
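Assay system: LMPTP-A phosphatase enzyme | Input: 0.625 nM enzyme | Also added: Fluorogenic phosphatase substrate OMFP at 400 µM final | Compound dosing: One test concentration per compound, 20 µM, with 3% DMSO overall | Schedule: 50 min enzyme reaction at room temperature, protected from light | Signal: Fluorescence intensity | Benchmarks: no-enzyme and uninhibited controls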
SUMO1 PPI mod: modulators of SUMO1 protein-protein interactions, primary screen, biochemical, uHTS. SUMO1 binding to a labelled peptide, TR-FRET, 1 h. AID 602429, 2012. inhibition, % at 20 µM. hit rate 0.33% among 360,000; in the data active means inhibition above about 37%
Target sequence (P63165 whole entry, looked up): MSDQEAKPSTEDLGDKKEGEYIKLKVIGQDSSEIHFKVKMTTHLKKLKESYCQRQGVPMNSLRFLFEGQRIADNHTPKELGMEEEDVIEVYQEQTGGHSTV
Scp1 inh: Scp-1 phosphatase inhibitors, primary screen, biochemical, colorimetric, uHTS. Carboxy-terminal domain RNA polymerase II polypeptide A small phosphatase 1 (Homo …. Recombinant Scp1, phosphopeptide, malachite green phosphate absorbance. inhibition, % at 20 µM. hit rate 0.88% among 340,000. AID 493091, 2011;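 active means inhibition above about 50% at 20 µM, limit read from the data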
Target sequence (Q9GZU7 76-261 limits assumed): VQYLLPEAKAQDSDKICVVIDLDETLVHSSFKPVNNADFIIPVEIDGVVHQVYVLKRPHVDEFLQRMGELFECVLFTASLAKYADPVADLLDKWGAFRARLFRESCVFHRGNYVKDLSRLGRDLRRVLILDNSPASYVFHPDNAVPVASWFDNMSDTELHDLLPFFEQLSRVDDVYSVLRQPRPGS
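Assay system: SCP-1 catalytic fragment, aa 76-261 | Buffer or medium: Tris acetate buffer pH 5.5 with MgCl2 and Tween-20 | Compound: One concentration, 20 µM, with 1.0% DMSO | Also added: Phospho 17-mer peptide substrate | Signal: Absorbance at 630 nm | Incubation: 45 min enzyme reaction at room temperature | Measure: % inhibition of SCP-1 phosphate liberation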
Scp1 confirm: Scp-1 phosphatase inhibitors, retest, confirmation, biochemical, colorimetric, single concentration | shares compounds with Scp1 inh | recombinant SCP-1 catalytic domain, phosphate release, malachite green absorbance | inhibition, % at 20 µM | hit rate 61% among 2,500
MG interference: colorimetric readout interference by compounds, confirmation, artefact control for Scp-1 inhibitor project, biochemical, single concentration; shares compounds with Scp1 inh; Colorimetric interference counterscreen, malachite green absorbance 630 nm; apparent inhibition (interference), % at 20 µM; 2,500 tested, under 10 active; AID 540313, 2011;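 further: compounds added after enzyme reaction finished so only phosphate colour detection is probed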
Scp1 DSF: Scp-1 binding by thermal shift, confirmation, orthogonal assay for Scp-1 inhibitor project, biophysical, differential scanning fluorimetry | shares compounds with Scp1 inh | thermal shift relative to vanadate control, % at 40 µM | Recombinant SCP1, Sypro Orange thermal shift Tm | AID 540329, 2011 | hit rate 25% among 1,500;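 active means substances whose mean melting-temperature shift, as a percentage of the reference inhibitor's shift, reaches about 5.3%, limit read from the data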
A number is an active result.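 How the source made its calls, unless noted: active means inhibition of at least 30% at 20 µM; inactive means the rest.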

Screening CC(=O)c1c(C)oc(C)c1CSCc1ccc(C(=O)O)o1 returned STEP block inactive, DSG3 Ab inh inactive, LMPTP inh inactive, SUMO1 PPI mod inactive, Scp1 inh 65, Scp1 confirm 56, MG interference inactive and Scp1 DSF inactive.
For NC(=O)c1ccc(NC(=O)COC(=O)/C=C/c2ccc(Br)o2)cc1 the results were STEP block inactive, DSG3 Ab inh inactive, LMPTP inh inactive, SUMO1 PPI mod 62.2, Scp1 inh 74.1, Scp1 confirm 68.5, MG interference inactive and Scp1 DSF inactive.
For O=C(NCC(=O)N1CCN(S(=O)(=O)c2c(F)cccc2F)CC1)c1ccccc1F the results were STEP block inactive, DSG3 Ab inh inactive, LMPTP inh inactive, SUMO1 PPI mod inactive and Scp1 inh inactive.
`CC(C)c1cccc(-c2ccc3c(c2)S(=O)(=O)c2cccc(C(=O)NCc4ccco4)c2C3=O)c1` gave STEP block inactive, DSG3 Ab inh inactive, LMPTP inh inactive, SUMO1 PPI mod inactive, Scp1 inh 68, Scp1 confirm 49, MG interference inactive and Scp1 DSF 11.
Screening Cc1cc(C)cc(NC(=O)Cc2ccc(S(=O)(=O)N3CCCC3)s2)c1 returned STEP block inactive, DSG3 Ab inh inactive, LMPTP inh inactive, SUMO1 PPI mod inactive and Scp1 inh inactive.
Screening CC(=O)OC1C2CCC1C([N+]1(C)CCCCC1)CC2 (stereo not given) returned STEP block inactive, DSG3 Ab inh inactive, LMPTP inh inactive, SUMO1 PPI mod inactive, Scp1 inh 94, Scp1 confirm 95, MG interference inactive and Scp1 DSF inactive.
For CC(=O)c1ccc(NC(=O)N2C3CCC2CC(O)(c2cccnc2)C3)cc1 (stereo not given) the results were STEP block inactive, DSG3 Ab inh inactive, LMPTP inh inactive, SUMO1 PPI mod inactive and Scp1 inh inactive.
For Cc1cn(CC(=O)N[C@H](C)c2cccc3ccccc23)c(=O)[nH]c1=O the results were STEP block inactive, DSG3 Ab inh inactive, LMPTP inh inactive, SUMO1 PPI mod inactive, Scp1 inh inactive, Scp1 confirm inactive and MG interference inactive.
Screening CCOc1ncccc1C(=O)N(C)CC(=O)Nc1ccccc1SC returned STEP block inactive, DSG3 Ab inh inactive, LMPTP inh inactive, SUMO1 PPI mod inactive, Scp1 inh 60, Scp1 confirm inactive and MG interference inactive.
O=C(Nc1ccc2c(c1)C(=O)NC2=O)c1cccc(Cl)c1 was read as STEP block inactive, DSG3 Ab inh inactive, LMPTP inh inactive, SUMO1 PPI mod inactive, Scp1 inh 53.6, Scp1 confirm 66.0, MG interference inactive and Scp1 DSF inactive.
`O=C(O)c1cccc(-n2cccc2/C=C2/NC(=O)N(c3cccc(Cl)c3)C2=O)c1` gave STEP block inactive, DSG3 Ab inh inactive, LMPTP inh inactive, SUMO1 PPI mod inactive, Scp1 inh 85, Scp1 confirm 64, MG interference inactive and Scp1 DSF inactive.
`CC(Oc1ccc2c(-c3ccccc3)cc(=O)oc2c1)C(=O)NCCCn1ccnc1` (stereo not given) gave STEP block inactive, LMPTP inh inactive, SUMO1 PPI mod inactive and Scp1 inh inactive.
For Cc1cccc(OCC(=O)NNC(=O)c2ccc([N+](=O)[O-])cc2)c1 the results were STEP block inactive, DSG3 Ab inh inactive, LMPTP inh inactive, SUMO1 PPI mod inactive and Scp1 inh inactive.
